From ChEMBL document CHEMBL3526054, “Substituted imidazole of 5-fluoro-2-[4-[(2-phenyl-1H-imidazol-5-yl)methyl]-1-piperazinyl]pyrimidine Inactivates cytochrome P450 2D6 by protein adduction” (Drug Metab Dispos, 2011)

What was measured:
[1] = target: T1, Cytochrome P450 2D6 (Homo sapiens, UniProt P10635); assay: Partition ratio of […] assessed as number of molecules of compound metabolized per molecule of inactivated enzyme after 60 mins by HPLC analysis; format: ADME; details: recombinant enzyme, 1 h
[2] = target: T1, Cytochrome P450 2D6; assay: (§1) Inhibition of catalytic activity of recombinant human CYP2D6 expressed in Escherichia coli co-expressing P450 reductase assessed as hydroxybufuralol activity at 16 uM after <15 mins by HPLC analysis in presence of NADPH; format: ADME; details: recombinant enzyme, 0.25 h, 16 µM
[3] = target: T1, Cytochrome P450 2D6; assay: Binding affinity to recombinant human CYP2D6 expressed in Escherichia coli co-expressing P450 reductase by spectral analysis; format: ADME; details: read-out: Ks
Method in brief: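 Purified recombinant CYP2D6 (from E. coli), 1 μM in 100 mM potassium phosphate pH 7.4, split between two cuvettes at room temperature. Ligand (0.05–16 μM, in water) titrated into the sample cuvette, solvent into the reference. Difference spectra recorded 350–500 nm. ΔA430–395 plotted against concentration. Ks obtained by nonlinear fit to the quadratic tight-binding equation.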

[4] = target: T2, CYP2D6 (Homo sapiens, UniProt P10635); assay: as §1; format: ADME; details: probe bufuralol (hydroxybufuralol formation)
[5] = target: T2, CYP2D6; assay: Inhibition of catalytic activity of recombinant human CYP2D6 expressed in Escherichia coli co-expressing P450 reductase assessed as loss of ability to bind CO at 16 uM after <15 mins by […] in presence of NADPH; format: ADME
Method in brief: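 Purified CYP2D6 (1 μM) reconstituted with 2 μM P450 reductase, 30 μM dilauroyl-PC, catalase and SOD in 100 mM KPi pH 7.4, with 16 μM compound and an NADPH-generating system. Incubated up to 25 min. Controls lacked compound or NADPH system. Quenched with detergent buffer. Reduced-CO difference spectrum read 400–500 nm; P450 from A450–A475 (91 mM⁻¹cm⁻¹), expressed relative to time 0.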

[6] = target: T2, CYP2D6; assay: Inhibition of catalytic activity of recombinant human CYP2D6 expressed in Escherichia coli co-expressing P450 reductase assessed as loss of native heme in hemochrome at 16 uM after <15 mins by hemochrome assay in presence of NADPH; format: ADME
Method in brief: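 Purified CYP2D6 (1 μM) with 2 μM reductase, 30 μM dilauroyl-PC, catalase, SOD and 16 μM compound in 100 mM KPi pH 7.4, incubated 0–40 min with an NADPH-generating system. Controls lacked compound or NADPH system. Quenched in detergent buffer, then pyridine (22%) and NaOH (0.01 N, final) added. Dithionite-reduced spectrum 520–620 nm; heme from A557–A575 (32.4 mM⁻¹cm⁻¹), relative to time 0.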

[7] = target: T2, CYP2D6; assay: Inhibition of catalytic activity of […] assessed as loss of native heme in hemochrome at 16 uM after <15 mins by HPLC analysis in presence of NADPH; format: ADME
[8] = target: Cytochrome P450 2C19 (Homo sapiens, UniProt P33261); assay: Drug metabolism assessed as CYP2C19 (unknown origin)-mediated retention time of metabolite by LC-MS/MS analysis in presence of NADPH; format: ADME
[9] = target: Cytochrome P450 2C9 (Homo sapiens, UniProt P11712); assay: Drug metabolism assessed as CYP2C9 (unknown origin)-mediated retention time of metabolite by LC-MS/MS analysis in presence of NADPH; format: ADME
[10] = target: T1, Cytochrome P450 2D6; assay: Drug metabolism assessed as human CYP2D6 with P450 reductase-mediated retention time of metabolite by LC-MS/MS analysis in presence of NADPH; format: ADME
[11] = target: T1, Cytochrome P450 2D6; assay: Inhibition of CYP2D6 (unknown origin); format: ADME
[12] = target: T1, Cytochrome P450 2D6; assay: Covalent binding affinity to human CYP2D6 with P450 reductase assessed per nmol of enzyme after 60 mins by protein precipitation and scintillation counting analysis in absence of NADPH; details: 1 h
[13] = target: T1, Cytochrome P450 2D6; assay: Covalent binding affinity to human CYP2D6 with P450 reductase assessed per nmol of enzyme after 60 mins by protein precipitation and scintillation counting analysis in presence of NADPH; details: 1 h

T1 sequence (P10635 whole entry): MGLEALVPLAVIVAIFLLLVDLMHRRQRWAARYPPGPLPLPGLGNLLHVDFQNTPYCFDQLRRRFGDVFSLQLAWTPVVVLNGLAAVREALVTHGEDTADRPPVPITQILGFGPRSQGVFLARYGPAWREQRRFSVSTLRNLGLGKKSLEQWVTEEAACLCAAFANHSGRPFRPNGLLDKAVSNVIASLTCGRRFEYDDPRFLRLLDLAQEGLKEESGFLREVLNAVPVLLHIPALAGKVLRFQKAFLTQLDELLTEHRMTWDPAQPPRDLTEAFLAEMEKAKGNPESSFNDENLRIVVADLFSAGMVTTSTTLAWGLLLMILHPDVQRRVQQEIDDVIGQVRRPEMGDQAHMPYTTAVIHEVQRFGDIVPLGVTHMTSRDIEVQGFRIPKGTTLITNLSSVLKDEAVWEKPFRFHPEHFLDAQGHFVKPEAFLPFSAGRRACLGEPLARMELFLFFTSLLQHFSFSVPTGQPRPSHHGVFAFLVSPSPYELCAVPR
T2 sequence (P10635 whole entry): as above
Chain of Cytochrome P450 2C9 (P11712 whole entry): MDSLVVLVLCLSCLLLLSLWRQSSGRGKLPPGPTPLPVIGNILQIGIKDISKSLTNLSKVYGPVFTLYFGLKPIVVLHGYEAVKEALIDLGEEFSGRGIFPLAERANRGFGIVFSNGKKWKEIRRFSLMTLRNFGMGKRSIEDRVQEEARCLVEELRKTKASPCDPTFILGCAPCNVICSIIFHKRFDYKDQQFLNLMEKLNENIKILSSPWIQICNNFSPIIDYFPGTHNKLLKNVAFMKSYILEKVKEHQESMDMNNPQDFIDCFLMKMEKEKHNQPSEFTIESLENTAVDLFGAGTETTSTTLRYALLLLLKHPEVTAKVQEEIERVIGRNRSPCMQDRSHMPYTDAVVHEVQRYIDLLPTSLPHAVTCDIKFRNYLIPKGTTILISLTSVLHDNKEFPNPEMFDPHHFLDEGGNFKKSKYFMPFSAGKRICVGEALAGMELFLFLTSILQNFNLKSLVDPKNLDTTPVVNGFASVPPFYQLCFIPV
Chain of Cytochrome P450 2C19 (P33261 whole entry): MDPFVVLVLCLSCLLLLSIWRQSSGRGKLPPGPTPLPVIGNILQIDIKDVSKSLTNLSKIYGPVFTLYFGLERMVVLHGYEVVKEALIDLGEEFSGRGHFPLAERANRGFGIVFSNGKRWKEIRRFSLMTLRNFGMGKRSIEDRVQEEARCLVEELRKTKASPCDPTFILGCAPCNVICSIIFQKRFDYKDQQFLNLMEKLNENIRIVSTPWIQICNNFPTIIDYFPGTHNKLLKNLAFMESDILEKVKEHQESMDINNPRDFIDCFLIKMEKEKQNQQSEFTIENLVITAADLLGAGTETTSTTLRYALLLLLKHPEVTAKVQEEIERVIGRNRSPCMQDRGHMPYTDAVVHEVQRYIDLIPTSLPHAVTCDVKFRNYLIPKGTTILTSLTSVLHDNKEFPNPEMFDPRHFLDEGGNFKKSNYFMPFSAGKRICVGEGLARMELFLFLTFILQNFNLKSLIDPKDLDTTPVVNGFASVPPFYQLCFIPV

SMILES	Ratio [1]	inhibition (INH) [2]	Kd [3]	inhibition at 0.25 h, 16 µM [4]	inhibition at 0.25 h, 16 µM [5]	inhibition at 0.25 h, 16 µM [6]	inhibition at 0.25 h, 16 µM [7]	Retention_time [8]	Retention_time [9]	Retention_time [10]	Ki [11]	PB [12]	PB [13]
CCc1nc(C)c(CN2CCN(c3cc(C(F)(F)F)ccn3)CC2)[nH]1	99												
COc1ccc2c(c1)[C@]13CCCC[C@@H]1[C@H](C2)N(C)CC3 [DEXTROMETHORPHAN]		Active											
Fc1cnc(N2CCN(Cc3cnc(-c4ccccc4)[nH]3)CC2)nc1	3		0.39 µM	90%	25%	15%	25%	17 min	17 min	17 min	0.55 µM	1.95 nmol	3.15 nmol
